Data: ChEMBL document CHEMBL1146809, “(+)-3-[2-(Benzo[b]thiophen-2-yl)-2-oxoethyl]-1-azabicyclo[2.2.2]octane as potent agonists for the alpha7 nicotinic acetylcholine receptor” (Bioorg Med Chem Lett, 2004)

system: not listed separately; assay: Cmax wa determined in rat plasma at 30 mg/kg after po administration; type: ADME, organism-based; design: dose 30 mg/kg, route oral
Procedure, shortened: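 Rats were dosed orally at 30 mg/kg. The read-out was the peak plasma concentration (Cmax), reported in ng/mL.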

| Structure (SMILES) | Cmax [µg/mL] |
| --- | --- |
| O=C(CC1CN2CCC1CC2)c1cc2ccccc2s1 (stereo in doubt; 15b) | 0.27 |
| c1ccc2sc(CCC3CN4CCC3CC4)cc2c1 (stereo in doubt; 16b) | 0.45 |

molecular target: T1, Neuronal acetylcholine receptor subunit alpha-7 (Rattus norvegicus, UniProt Q05941); assay: Binding affinities for the alpha 7 nicotinic acetylcholine receptor was determined in PC12 cells; type: cell-based, PC-12
T1 sequence (Q05941 whole entry): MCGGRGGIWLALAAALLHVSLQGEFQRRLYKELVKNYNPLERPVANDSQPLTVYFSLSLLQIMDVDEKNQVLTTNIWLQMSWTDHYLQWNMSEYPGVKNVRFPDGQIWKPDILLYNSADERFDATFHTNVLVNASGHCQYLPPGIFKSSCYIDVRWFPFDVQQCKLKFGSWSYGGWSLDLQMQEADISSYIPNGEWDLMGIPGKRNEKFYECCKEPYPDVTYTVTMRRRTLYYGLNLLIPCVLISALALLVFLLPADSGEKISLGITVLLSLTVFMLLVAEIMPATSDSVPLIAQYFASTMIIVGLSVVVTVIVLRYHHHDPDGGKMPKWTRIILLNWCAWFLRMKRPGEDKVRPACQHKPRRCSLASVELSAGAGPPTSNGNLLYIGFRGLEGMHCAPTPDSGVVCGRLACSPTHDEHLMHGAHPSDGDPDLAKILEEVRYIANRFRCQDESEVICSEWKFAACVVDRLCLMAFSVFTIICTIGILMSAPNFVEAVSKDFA

| Structure (SMILES) | IC50 [µM] |
| --- | --- |
| c1ccc2c(COC3CN4CCC3CC4)cccc2c1 (configuration not stated) | 0.73 |
| c1ccc2cc(COC3CN4CCC3CC4)ccc2c1 (configuration not stated) | 0.15 |

molecular target: T1, Neuronal acetylcholine receptor subunit alpha-7; assay: Alpha 7 nicotinic acetylcholine receptor binding activity in PC12 cells; type: cell-based, PC-12

| Structure (SMILES) | IC50 [µM] |
| --- | --- |
| c1ccc2sc(CCC3CN4CCC3CC4)cc2c1 (stereo in doubt; (-)-16b) | 0.22 |
| c1ccc2sc(COC3CN4CCC3CC4)cc2c1 (configuration not stated) | 0.059 |
| O=C(c1cc2ccccc2s1)C1CN2CCC1CC2 (configuration not stated) | 0.95 |
| O=C(CC1CN2CCC1CC2)c1cc2ccccc2s1 (single isomer, unassigned; (+)) | 0.13 |
| COc1ccc(Cc2cccnc2-c2cccnc2)c(OC)c1 | 0.76 |
| c1ccc2sc(CCCC3CN4CCC3CC4)cc2c1 (configuration not stated) | 0.37 |
| O=C(CC1CN2CCC1CC2)c1cc2ccccc2s1 (stereo in doubt; 15b) | 0.15 |
| O=C(CC1CN2CCC1CC2)c1cc2ccccc2s1 (single isomer, unassigned; (-)) | 0.17 |
| c1ccc2sc(CC3CN4CCC3CC4)cc2c1 (configuration not stated) | 0.11 |
| c1ccc2sc(CO[C@H]3CN4CCC3CC4)cc2c1 | 0.515 |
| c1ccc2sc(CCC3CN4CCC3CC4)cc2c1 (stereo in doubt; 16b) | 0.023 |
| c1ccc2sc(CO[C@@H]3CN4CCC3CC4)cc2c1 | 0.026 |
| c1ccc2sc(CCC3CN4CCC3CC4)cc2c1 (single isomer, unassigned; (+)) | 0.065 |
